Assay results published in ChEMBL document CHEMBL1782009, “Synthesis and characterization of new types of halogenated and alkylated imidazolidineiminothiones and a comparative study of their antitumor, antibacterial, and antifungal activities” (Eur J Med Chem, 2011).
≈ marks a conversion by molar mass, not a printed value.

Key:
Aspergillus flavus [1] = test: Fungicidal activity against Aspergillus flavus by broth microtiter MIC test; format: functional
Escherichia coli [2] = test: Bactericidal activity against Escherichia coli NCTC 10416 by broth microtiter MIC test; format: functional
Escherichia coli [3] = test: Antibacterial activity against Escherichia coli NCTC 10416 by macrotube dilution method; format: functional
Outline: (§1)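 Macrotube twofold dilution following CLSI guidelines, with 15 tubes per organism. Tube 1 held 2 mg compound in 2.0 mL DMF and tubes 2–14 held 1.0 mL broth; 1.0 mL was carried serially, and tube 15 was the control. Colonies were suspended in 5.0 mL broth, then 0.2 mL was diluted into 40 mL, and 1.0 mL was added per tube. Bacteria were grown in nutrient broth at 37 °C overnight; fungi in Czapek's Dox at 30 °C for 72 h.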

Candida albicans [4] = test: Antifungal activity against Candida albicans IMRU 3669 at 5 mg/ml by agar disc diffusion method; format: functional; details: read-out: DIZ
Staphylococcus aureus [5] = test: Antibacterial activity against Staphylococcus aureus NCTC 7447 at 5 mg/ml after 24 hrs by agar disc diffusion method; format: functional; details: NCTC 7447, 24 h, read-out: DIZ
Outline: (§2)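 Agar well-diffusion using 1 cm wells, each loaded with 100 of compound solution (5 mg/mL in DMF). Bacteria were maintained on nutrient agar and plated as a standard suspension. Plates were incubated 24 h at 35 °C, and inhibition zone diameters were measured.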

Candida albicans [6] = test: Fungicidal activity against Candida albicans IMRU 3669 by broth microtiter MIC test; format: functional
Candida albicans [7] = test: Antifungal activity against Candida albicans IMRU 3669 after 72 hrs by macrotube dilution method; format: functional; details: IMRU 3669, 72 h; outline: as §1
Micrococcus luteus [8] = test: Antibacterial activity against Sarcina lutea ATCC 934 by macrotube dilution method; format: functional; outline: as §1
Staphylococcus aureus [9] = test: Antibacterial activity against Staphylococcus aureus NCTC 7447 by macrotube dilution method; format: functional; outline: as §1
Escherichia coli [10] = test: Antibacterial activity against Escherichia coli NCTC 10416 at 5 mg/ml after 24 hrs by agar disc diffusion method; format: functional; details: NCTC 10416, 24 h, read-out: DIZ; outline: as §2
Bacillus subtilis [11] = test: Antibacterial activity against Bacillus subtilis NCTC 1040 at 5 mg/ml after 24 hrs by agar disc diffusion method; format: functional; details: NCTC 1040, 24 h, read-out: DIZ; outline: as §2
Bacillus subtilis [12] = test: Antibacterial activity against Bacillus subtilis NCTC 1040 by macrotube dilution method; format: functional; outline: as §1
Bacillus subtilis [13] = test: Bactericidal activity against Bacillus subtilis NCTC 1040 by broth microtiter MIC test; format: functional
[14] = Antitumor activity against mouse EAC cells assessed as inhibition of cell viability at 100 ug/ml by Trypan blue assay; format: functional; details: Ehrlich
Outline: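 EAC cells were taken by needle aspiration of ascitic fluid from preinoculated mice and diluted 1:10 in saline. Then 0.1 mL of cell suspension, 0.8 mL RPMI 1640 and 0.1 mL compound were incubated 2 h at 37 °C. Dead cells were counted by trypan blue exclusion, and % non-viable = non-viable/total cells × 100.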

Staphylococcus aureus [15] = test: Bactericidal activity against Staphylococcus aureus NCTC 7447 by broth microtiter MIC test; format: functional
Micrococcus luteus [16] = test: Antibacterial activity against Sarcina lutea ATCC 934 at 5 mg/ml after 24 hrs by agar disc diffusion method; format: functional; details: ATCC 934, 24 h, read-out: DIZ; outline: as §2
Aspergillus flavus [17] = test: Antifungal activity against Aspergillus flavus at 5 mg/ml by agar disc diffusion method; format: functional; details: read-out: DIZ
Aspergillus flavus [18] = test: Antifungal activity against Aspergillus flavus after 72 hrs by macrotube dilution method; format: functional; outline: as §1
Micrococcus luteus [19] = test: Bactericidal activity against Sarcina lutea ATCC 934 by broth microtiter MIC test; format: functional
HepG2 [20] = test: Cytotoxicity against human HepG2 cells after 48 hrs by SRB assay; format: functional, cell-based; details: HepG2, 48 h
Outline: (§3)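 SRB assay per Skehan: compounds at 5.0, 12.5, 25 and 50 were added to cell monolayers in triplicate wells per dose for 48 h at 37 °C, 5% CO2. Cells were then fixed and stained with SRB, excess stain was removed with acetic acid, and bound dye was recovered in Tris EDTA. Surviving fraction was plotted against concentration, and IC50 was read from the dose–response curves.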

MCF7 [21] = test: Cytotoxicity against human MCF7 cells assessed as surviving fraction at 12.5 ug/ml after 48 hrs by SRB assay relative to control; format: functional; outline: as §3
HCT-116 [22] = test: Cytotoxicity against human HCT116 cells assessed as surviving fraction at 50 ug/ml after 48 hrs by SRB assay relative to control; format: functional; outline: as §3
HeLa [23] = test: Cytotoxicity against human HeLa cells assessed as surviving fraction at 12.5 ug/ml after 48 hrs by SRB assay relative to control; format: functional; outline: as §3
HeLa [24] = test: Cytotoxicity against human HeLa cells after 48 hrs by SRB assay; format: functional, cell-based; outline: as §3
HCT-116 [25] = test: Cytotoxicity against human HCT116 cells assessed as surviving fraction at 25 ug/ml after 48 hrs by SRB assay relative to control; format: functional; outline: as §3
HEp-2 [26] = test: Cytotoxicity against human Hep2 cells assessed as surviving fraction at 12.5 ug/ml after 48 hrs by SRB assay relative to control; format: functional; outline: as §3
HEp-2 [27] = test: Cytotoxicity against human Hep2 cells assessed as surviving fraction at 25 ug/ml after 48 hrs by SRB assay relative to control; format: functional; outline: as §3
HCT-116 [28] = test: Cytotoxicity against human HCT116 cells assessed as surviving fraction at 12.5 ug/ml after 48 hrs by SRB assay relative to control; format: functional; outline: as §3
HeLa [29] = test: Cytotoxicity against human HeLa cells assessed as surviving fraction at 5 ug/ml after 48 hrs by SRB assay relative to control; format: functional; outline: as §3
HEp-2 [30] = test: Cytotoxicity against human Hep2 cells after 48 hrs by SRB assay; format: functional, cell-based; details: HEp-2, 48 h; outline: as §3
MCF7 [31] = test: Cytotoxicity against human MCF7 cells assessed as surviving fraction at 5 ug/ml after 48 hrs by SRB assay relative to control; format: functional; outline: as §3
HepG2 [32] = test: Cytotoxicity against human HepG2 cells assessed as surviving fraction at 12.5 ug/ml after 48 hrs by SRB assay relative to control; format: functional; outline: as §3
HepG2 [33] = test: Cytotoxicity against human HepG2 cells assessed as surviving fraction at 25 ug/ml after 48 hrs by SRB assay relative to control; format: functional; outline: as §3
HEp-2 [34] = test: Cytotoxicity against human Hep2 cells assessed as surviving fraction at 5 ug/ml after 48 hrs by SRB assay relative to control; format: functional; outline: as §3
HeLa [35] = test: Cytotoxicity against human HeLa cells assessed as surviving fraction at 25 ug/ml after 48 hrs by SRB assay relative to control; format: functional; outline: as §3
MCF7 [36] = test: Cytotoxicity against human MCF7 cells after 48 hrs by SRB assay; format: functional, cell-based; details: MCF7, 48 h; outline: as §3
HeLa [37] = test: Cytotoxicity against human HeLa cells assessed as surviving fraction at 50 ug/ml after 48 hrs by SRB assay relative to control; format: functional; outline: as §3
HepG2 [38] = test: Cytotoxicity against human HepG2 cells assessed as surviving fraction at 50 ug/ml after 48 hrs by SRB assay relative to control; format: functional; outline: as §3
MCF7 [39] = test: Cytotoxicity against human MCF7 cells assessed as surviving fraction at 25 ug/ml after 48 hrs by SRB assay relative to control; format: functional; outline: as §3
HCT-116 [40] = test: Cytotoxicity against human HCT116 cells after 48 hrs by SRB assay; format: functional, cell-based; details: HCT-116, 48 h; outline: as §3
MCF7 [41] = test: Cytotoxicity against human MCF7 cells assessed as surviving fraction at 50 ug/ml after 48 hrs by SRB assay relative to control; format: functional; outline: as §3
HEp-2 [42] = test: Cytotoxicity against human Hep2 cells assessed as surviving fraction at 50 ug/ml after 48 hrs by SRB assay relative to control; format: functional; outline: as §3
HepG2 [43] = test: Cytotoxicity against human HepG2 cells assessed as surviving fraction at 5 ug/ml after 48 hrs by SRB assay relative to control; format: functional; outline: as §3
HCT-116 [44] = test: Cytotoxicity against human HCT116 cells assessed as surviving fraction at 5 ug/ml after 48 hrs by SRB assay relative to control; format: functional; outline: as §3

SMILES	zone of inhibition at 5000 µg/mL (Candida albicans [4]) [mm]	zone of inhibition at 5000 µg/mL (Staphylococcus aureus [5]) [mm]	zone of inhibition at 5000 µg/mL (Escherichia coli [10]) [mm]	zone of inhibition at 5000 µg/mL (Bacillus subtilis [11]) [mm]	inhibition at 100 µg/mL [14] [%]	zone of inhibition at 5000 µg/mL (Micrococcus luteus [16]) [mm]	zone of inhibition at 5000 µg/mL (Aspergillus flavus [17]) [mm]	IC50 (HepG2 [20]) [µg/mL]	Activity (MCF7 [21])	Activity (HCT-116 [22])	Activity (HeLa [23])	IC50 (HeLa [24]) [µg/mL]	Activity (HCT-116 [25])	Activity (HEp-2 [26])	Activity (HEp-2 [27])	Activity (HCT-116 [28])	Activity (HeLa [29])	IC50 (HEp-2 [30]) [µg/mL]	Activity (MCF7 [31])	Activity (HepG2 [32])	further results
N=C1C(=S)N(c2ccccc2)C(=O)N1Cc1ccccc1	24	22	23.5	21.5	60	20	17														MFC (Aspergillus flavus [1]): 250 µg/mL (≈ 846 µM); MBC (Escherichia coli [2]): 16.1 µg/mL (≈ 54.5 µM); MIC (Escherichia coli [3]): 16.1 µg/mL (≈ 54.5 µM); MFC (Candida albicans [6]): 64.5 µg/mL (≈ 218 µM); MIC (Candida albicans [7]): 64.5 µg/mL (≈ 218 µM); MIC (Micrococcus luteus [8]): 32.3 µg/mL (≈ 109 µM); MIC (Staphylococcus aureus [9]): 64.5 µg/mL (≈ 218 µM); MIC (Bacillus subtilis [12]): 64.5 µg/mL (≈ 218 µM); MBC (Bacillus subtilis [13]): 64.5 µg/mL (≈ 218 µM); MBC (Staphylococcus aureus [15]): 64.5 µg/mL (≈ 218 µM); MIC (Aspergillus flavus [18]): 250 µg/mL (≈ 846 µM); MBC (Micrococcus luteus [19]): 32.3 µg/mL (≈ 109 µM)
COc1ccc(N2C(=N)C(=S)N(c3ccc(OC)cc3OC)C2=O)cc1	22	20	24.5	20	80	24	17	4.34 (≈ 11.7 µM)	0.17	0.29	0.16	3.12 (≈ 8.4 µM)	0.19	0.2	0.21	0.26	0.21	3.89 (≈ 10.5 µM)	0.25	0.28	Activity (HepG2 [33]): 0.19; Activity (HEp-2 [34]): 0.36; Activity (HeLa [35]): 0.17; IC50 (MCF7 [36]): 3.28 µg/mL (≈ 8.83 µM); Activity (HeLa [37]): 0.23; Activity (HepG2 [38]): 0.23; Activity (MCF7 [39]): 0.18; IC50 (HCT-116 [40]): 3.73 µg/mL (≈ 10 µM); Activity (MCF7 [41]): 0.27; Activity (HEp-2 [42]): 0.28; Activity (HepG2 [43]): 0.42; Activity (HCT-116 [44]): 0.35
COc1ccc(N2C(=O)N(c3ccc(C)cc3)C(=N)C2=S)c(OC)c1	17.5	22	25.5	22.5	70	25	14	6.78 (≈ 19.1 µM)	0.21	0.26	0.14	2.97 (≈ 8.36 µM)	0.2	0.31	0.16	0.15	0.24	7.09 (≈ 19.9 µM)	0.43	0.22	Activity (HepG2 [33]): 0.23; Activity (HEp-2 [34]): 0.6; Activity (HeLa [35]): 0.22; IC50 (MCF7 [36]): 4.34 µg/mL (≈ 12.2 µM); Activity (HeLa [37]): 0.26; Activity (HepG2 [38]): 0.24; Activity (MCF7 [39]): 0.21; IC50 (HCT-116 [40]): 4.04 µg/mL (≈ 11.4 µM); Activity (MCF7 [41]): 0.29; Activity (HEp-2 [42]): 0.3; Activity (HepG2 [43]): 0.6; Activity (HCT-116 [44]): 0.38
